Fibroblast inh: blocks proliferation of human lung fibroblasts | LL 47 human lung fibroblast viability, ATP luminescence; hits give low values | viability, % at 10 µM | 1.1% of 85,000 active;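 active means viability at or below 50% in the single dose screen; inactive means viability above 50%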;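 further: compound exposure lasted 72 h before the ATP readout; 100% = median luminescence of untreated cell-only wells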
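test system = LL 47 human lung fibroblasts | amount = 1,150 fibroblasts seeded per well | medium = 15% FBS in IMEM | times = overnight cell rest, 72 h compound treatment at 37 °C | measured by = CellTiter-Glo luminescence measuring cellular ATP | read-out = viability percentage against median untreated-cell control | benchmarks = cell-only wells, no compound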
H69AR inhibit: growth inhibitors of human H69AR lung tumor cells | viability, % at 10 µM | AID 598 | 6% of 85,000 active | H69AR lung tumor viability, ATP luminescence, 72 h; hits give low values;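 active means viability at or below 40%; inactive means viability above 40%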;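 further: multidrug resistant small cell line overexpressing MRP-1 efflux transporter; 100% = mean luminescence of untreated control wells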
HUVEC prolif 384: inhibitors of human endothelial cell proliferation; HUVEC proliferation, CellTiter-Glo luminescence, 72 h; hits give low values; viability, % at 10 µM (by protocol); 1.1% of 86,000 active; AID 648;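 active means viability at or below 30%; inactive means viability above 30%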;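 further: 100% = median luminescence of DMSO-only cell control wells on each plate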
Jurkat tox 60K: cytotoxicity toward Jurkat cells. Jurkat E6.1 viability, ATP luminescence, 48 h. inhibition, % at 4 µM. 1.2% of 56,000 active. AID 463;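 active means inhibition above the mean inhibition of all tested compounds plus 3 SD, cut at about 28% in these data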
The depositor's hits bear a star. This is a sample that favours compounds with a hit; in the whole collection about 6.6% have one here.

O=C(CCCn1c(=O)c2sccc2n(Cc2ccc(F)cc2)c1=O)NCc1ccco1 was read as Fibroblast inh 96, H69AR inhibit 22*, HUVEC prolif 384 69 and Jurkat tox 60K 11.
For CCOC(=O)CS(=O)(=O)c1ccccc1 the results were Fibroblast inh 94, H69AR inhibit 103 and HUVEC prolif 384 101.
Cc1ccc(S(=O)(=O)N2CCC(C(=O)Nc3nnc(-c4ccco4)s3)CC2)cc1 was read as Fibroblast inh 67, H69AR inhibit 38*, HUVEC prolif 384 61 and Jurkat tox 60K 0.
Screening N#CC(c1cccc(Cl)c1)c1ccc2c(C(F)(F)F)cc(C(F)(F)F)nc2n1 (centres undefined) returned Fibroblast inh 20*, H69AR inhibit 4.3* and HUVEC prolif 384 14*.
Screening COc1ccc(N2CCN(S(=O)(=O)c3cccc(C(F)(F)F)c3)CC2)cc1 returned Fibroblast inh 98, H69AR inhibit 100, HUVEC prolif 384 105 and Jurkat tox 60K 1.
CCCn1c(N)c(C(=O)CSc2nnc(-c3ccco3)n2Cc2ccccc2)c(=O)[nH]c1=O was read as Fibroblast inh 93, H69AR inhibit 88, HUVEC prolif 384 74 and Jurkat tox 60K 5.
For CCOC(=O)c1cc2sc(C)cc2n1CC(=O)NCc1ccc(F)cc1 the results were Fibroblast inh 95, H69AR inhibit 30*, HUVEC prolif 384 67 and Jurkat tox 60K -2.
For COc1ccc(-n2nc(C(=O)Nc3ccc4c(c3)OCO4)c3c4ccccc4n(C)c3c2=O)cc1 the results were Fibroblast inh 93, H69AR inhibit 85, HUVEC prolif 384 88 and Jurkat tox 60K -2.
`Nc1c2c(nc3ccc(Br)cc13)N(c1ccccc1)CC2` gave Fibroblast inh 94, H69AR inhibit 32* and HUVEC prolif 384 78.
For CC(Sc1nnc(N)s1)c1ccccc1Cl (centres undefined) the results were Fibroblast inh 106, H69AR inhibit 90, HUVEC prolif 384 105 and Jurkat tox 60K -4.
`CC1CCCN(c2nc3c(c(=O)[nH]c(=O)n3C)n2CCSc2ncccn2)C1` (centres undefined) gave Fibroblast inh 92, H69AR inhibit 88, HUVEC prolif 384 59 and Jurkat tox 60K 10.
COc1ccc(-c2nnnn2-c2ccccc2OC)cc1 was read as Fibroblast inh 82, H69AR inhibit 22*, HUVEC prolif 384 72 and Jurkat tox 60K 48*.
`COC(=O)CCS(=O)(=O)c1nc(-c2ccccc2)cc(C(F)(F)F)n1` gave Fibroblast inh 28*, H69AR inhibit 1.4* and HUVEC prolif 384 55.
Screening O=C(/C=C/NNC(=O)c1ccc(Br)cc1)c1ccccc1 returned Fibroblast inh 85, H69AR inhibit 83 and HUVEC prolif 384 80.
O=C(Nc1cccc2nsnc12)C1CC(=O)N(c2ccccc2)C1 (centres undefined) was read as Fibroblast inh 96, H69AR inhibit 86, HUVEC prolif 384 91 and Jurkat tox 60K 7.
Screening Nc1ccc(N2CCCCCC2)cc1 returned Fibroblast inh 96, H69AR inhibit 2.1*, HUVEC prolif 384 98 and Jurkat tox 60K 37*.
`CCOc1ccc(-n2nc3c(-n4ncc(C#N)c4N)nnc(C)c3c2C)cc1` gave Fibroblast inh 96, H69AR inhibit 93 and HUVEC prolif 384 99.
COc1cc(-c2nnc3sc(-c4ccccn4)nn23)cc(OC)c1OC was read as Fibroblast inh 100, H69AR inhibit 65, HUVEC prolif 384 92 and Jurkat tox 60K 0.
`CC(C)OP(=O)(c1ccc(N(C)C)cc1)C(O)c1ccccc1` (centres undefined) gave Fibroblast inh 97, H69AR inhibit 83 and HUVEC prolif 384 101.
For CC1(C)Cc2c(c(N3CCOCC3)nc3sc4c(NN)ncnc4c23)CS1 the results were Fibroblast inh 17*, H69AR inhibit 46 and HUVEC prolif 384 6.3*.
Screening O=C(Nc1ccc2nc(-c3ccccc3)[nH]c2c1)c1ccco1 returned Fibroblast inh 93, H69AR inhibit 39* and HUVEC prolif 384 88.
`COC(=O)c1sc(NC(C)=O)c(C(=O)OC)c1C` gave Fibroblast inh 95, H69AR inhibit 92 and HUVEC prolif 384 88.
Screening Nc1c2c(nc3ccccc13)N(C1CCCCC1)CC2 returned Fibroblast inh 98, H69AR inhibit 97 and HUVEC prolif 384 97.
`Cc1ccc(-c2cc3c(nn2)-c2ccccc2C3=O)cc1` gave Fibroblast inh 47*, H69AR inhibit 12*, HUVEC prolif 384 58 and Jurkat tox 60K 16.
`CC(c1cccnc1)N(CCN(C)C)C(=O)Nc1ccc(Cl)cc1` (centres undefined) gave Fibroblast inh 104, H69AR inhibit 93 and HUVEC prolif 384 111.
